# Test results: ChEMBL document CHEMBL4261629 (Bioorg Med Chem, 2018)
# The source made the active and inactive calls. The calls are words filed in the database; no cut-off is given here.
# Key:
# [1] = target: T1, Protein deacetylase HDAC6 (Homo sapiens, UniProt Q9UBN7); experiment: Inhibition of recombinant human HDAC6 using fluorogenic HDAC substrate preincubated for 15 mins followed by substrate addition and measured after 30 mins by fluorescence analysis
# T1 sequence (Q9UBN7 whole entry): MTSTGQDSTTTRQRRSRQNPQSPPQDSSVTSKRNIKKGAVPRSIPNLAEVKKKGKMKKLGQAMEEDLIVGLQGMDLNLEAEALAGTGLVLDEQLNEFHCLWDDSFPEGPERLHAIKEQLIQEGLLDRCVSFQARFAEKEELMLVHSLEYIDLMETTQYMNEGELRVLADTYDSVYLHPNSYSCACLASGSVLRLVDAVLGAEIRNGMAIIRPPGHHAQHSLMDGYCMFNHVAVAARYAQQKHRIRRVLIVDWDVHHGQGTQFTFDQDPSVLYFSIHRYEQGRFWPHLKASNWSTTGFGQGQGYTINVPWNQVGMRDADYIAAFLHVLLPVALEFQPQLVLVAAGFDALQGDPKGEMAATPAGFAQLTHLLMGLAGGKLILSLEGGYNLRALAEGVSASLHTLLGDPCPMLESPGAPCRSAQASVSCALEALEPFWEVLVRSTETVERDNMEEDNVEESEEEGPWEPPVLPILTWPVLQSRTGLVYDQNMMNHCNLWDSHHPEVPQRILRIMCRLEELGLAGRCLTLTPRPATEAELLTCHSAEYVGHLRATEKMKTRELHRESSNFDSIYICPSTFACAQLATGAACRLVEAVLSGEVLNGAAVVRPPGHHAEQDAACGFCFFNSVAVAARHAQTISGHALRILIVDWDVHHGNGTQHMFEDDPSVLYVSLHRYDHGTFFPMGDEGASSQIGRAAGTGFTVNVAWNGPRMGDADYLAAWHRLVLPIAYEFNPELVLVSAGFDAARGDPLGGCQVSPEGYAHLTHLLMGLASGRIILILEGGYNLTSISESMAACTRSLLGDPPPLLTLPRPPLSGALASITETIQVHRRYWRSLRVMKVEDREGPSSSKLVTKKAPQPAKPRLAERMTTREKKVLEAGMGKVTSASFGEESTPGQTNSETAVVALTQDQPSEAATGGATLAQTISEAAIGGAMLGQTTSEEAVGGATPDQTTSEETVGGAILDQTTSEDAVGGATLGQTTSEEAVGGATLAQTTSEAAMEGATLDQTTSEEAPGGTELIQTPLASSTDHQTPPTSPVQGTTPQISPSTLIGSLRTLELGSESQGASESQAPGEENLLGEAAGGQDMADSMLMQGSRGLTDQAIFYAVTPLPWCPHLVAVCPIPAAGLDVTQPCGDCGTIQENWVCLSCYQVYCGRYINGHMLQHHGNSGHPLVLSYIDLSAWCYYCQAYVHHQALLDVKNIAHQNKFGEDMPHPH
# Histone deacetylase 3 = Histone deacetylase 3 (Homo sapiens, UniProt O15379); experiment: Inhibition of recombinant human HDAC3 using fluorogenic HDAC substrate after 30 mins by fluorescence analysis
# [2] = Antioxidant activity assessed as H2O2 radical scavenging at 10 uM up to 200 mins; format: functional
# Outline: (§1)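 Kinetic peroxide scavenging by GSH at 25 °C in 100 mM phosphate buffer, pH 7.5. Final conditions: EDTA 1 mM, GSH 0.25 mM, NADPH 0.50 mM, glutathione reductase 1.3 unit·mL-1, peroxide 0.20 mM (H2O2, t-BuOOH or Cum-OOH), catalyst 10 μM. Scavenging was followed over time, and maximal scavenging was derived. Mean ± SE, three independent experiments.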
# [3] = Antioxidant activity assessed as tert-butyl hydroperoxide radical scavenging at 10 uM up to 200 mins; format: functional; outline: as §1
# [4] = Antioxidant activity assessed as cumene hydroperoxide radical scavenging at 10 uM up to 200 mins; format: functional; outline: as §1
# PC-12 [5] = experiment: Cytotoxicity against rat PC12 cells at 20 uM after 24 hrs by MTT assay; format: cell-based; details: pc-12, 24 h
# PC-12 [6] = experiment: Neuroprotective activity against H2O2-induced toxicity in rat PC12 cells assessed as cell viability at 5 uM pretreated for 24 hrs followed by H2O2 challenge and measured after 12 hrs by MTT assay relative to control; format: functional; details: read-out: Activity
# Outline: (§2)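 Medium was replaced with fresh medium containing H2O2 (400 μM) or 6-OHDA (200 μM), and incubation continued 12 h. Viability was read by MTT assay. Mean ± SD, three independent experiments.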
# PC-12 [7] = experiment: Neuroprotective activity against 6-OHDA-induced toxicity in rat PC12 cells assessed as increase in cell viability at 5 uM pretreated for 24 hrs followed by 6-OHDA challenge and measured after 12 hrs by MTT assay; format: functional, cell-based; outline: as §2
# PC-12 [8] = experiment: Neuroprotective activity against 6-OHDA-induced toxicity in rat PC12 cells assessed as increase in cell viability at 10 uM pretreated for 24 hrs followed by 6-OHDA challenge and measured after 12 hrs by MTT assay; format: functional, cell-based; outline: as §2
# PC-12 [9] = experiment: Cytoprotective activity against H2O2-induced damage in rat PC12 cells assessed as decrease in ROS accumulation preincubated for 24 hrs followed by H2O2 challenge measured after 12 hrs by DCFH-DA dye-based fluorescence analysis; format: functional, cell-based
# Outline: (§3)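 Intracellular ROS was detected by DCFH-DA staining, which esterases deacetylate and ROS oxidise to fluorescent dichlorofluorescein. Fluorescence was quantified on a microplate reader.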
# PC-12 [10] = experiment: Cytoprotective activity against H2O2-induced damage in rat PC12 cells assessed as decrease in ROS accumulation preincubated for 24 hrs followed by H2O2 challenge measured after 12 hrs by DCFH-DA dye-based inverted fluorescence microscopic analysis; format: functional, cell-based
# Outline: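 PC12 cells were pretreated with compound (5 or 10 µM), then challenged with H2O2 and stained with DCFH-DA to show ROS. Fluorescence images were taken by inverted fluorescence microscopy.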
# [11] = target: T2, Histone deacetylase 6 (Rattus norvegicus) (UniProt Q99P97); experiment: Inhibition of HDAC6 in rat PC12 cells assessed as increase in acetylated alpha-tubulin expression after 24 hrs by Western blot analysis; format: cell-based
# T2 sequence (whole entry): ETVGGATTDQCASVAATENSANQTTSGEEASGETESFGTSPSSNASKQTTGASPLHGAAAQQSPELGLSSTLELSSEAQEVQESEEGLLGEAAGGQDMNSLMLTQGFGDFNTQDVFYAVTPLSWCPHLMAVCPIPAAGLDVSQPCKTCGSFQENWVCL
# Outline: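 Cellular HDAC6 inhibition: PC12 cells were incubated with compound at 0.01, 0.1, 1 and 10 μM. Acetylated α-tubulin and total α-tubulin were detected by Western blot, and their ratio was assessed.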
# PC-12 [12] = experiment: Antioxidant activity against H2O2-induced oxidative stress in rat PC12 cells assessed as decrease in ROS accumulation at 5 uM preincubated for 24 hrs followed by H2O2 challenge and measured after 12 hrs by DCFH-DA dye-based fluorescence analysis; format: functional, cell-based; outline: as §3
# PC-12 [13] = experiment: Antioxidant activity against H2O2-induced oxidative stress in rat PC12 cells assessed as decrease in ROS accumulation preincubated for 24 hrs followed by H2O2 challenge and measured after 12 hrs coincubated with tubastatin A by DCFH-DA dye-based fluorescence analysis; format: functional, cell-based; outline: as §3
# PC-12 [14] = experiment: Neuroprotective activity against H2O2-induced toxicity in rat PC12 cells assessed as cell viability at 10 uM pretreated for 24 hrs followed by H2O2 challenge and measured after 12 hrs by MTT assay relative to control; format: functional, cell-based; outline: as §2
# PC-12 [15] = experiment: Neuroprotective activity against H2O2-induced toxicity in rat PC12 cells assessed as cell viability at 5 to 10 uM pretreated for 24 hrs followed by H2O2 challenge and measured after 12 hrs coincubated with tubastatin A by MTT assay relative to control; format: functional; outline: as §2
# PC-12 [16] = experiment: Neuroprotective activity against 6-OHDA-induced toxicity in rat PC12 cells assessed as increase in cell viability at 5 to 10 uM pretreated for 24 hrs followed by 6-OHDA challenge and measured after 12 hrs coincubated with tubastatin A by MTT assay; format: functional, cell-based; outline: as §2
# PC-12 [17] = experiment: Antioxidant activity against H2O2-induced oxidative stress in rat PC12 cells assessed as decrease in ROS accumulation at 5 uM preincubated for 24 hrs followed by H2O2 challenge and measured after 12 hrs coincubated with tubastatin A by DCFH-DA dye-based fluorescence analysis; format: functional, cell-based; outline: as §3
# PC-12 [18] = experiment: Cytotoxicity against rat PC12 cells at 20 uM in presence of tubastantin A after 24 hrs by MTT assay; format: cell-based; details: pc-12, 24 h
# [19] = Antioxidant activity assessed as H2O2 radical scavenging at 10 uM measured within 180 mins; format: functional; outline: as §1
# [20] = Antioxidant activity assessed as tert-butyl hydroperoxide radical scavenging at 10 uM measured within 180 mins; format: functional; outline: as §1
# [21] = Antioxidant activity assessed as cumene hydroperoxide radical scavenging at 10 uM measured within 180 mins; format: functional; outline: as §1
# PC-12 [22] = experiment: Neuroprotective activity against H2O2-induced toxicity in rat PC12 cells assessed as cell viability at 5 to 10 uM pretreated for 24 hrs followed by H2O2 challenge and measured after 12 hrs coincubated with ebselen by MTT assay relative to control; format: functional
# Outline: (§4)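 PC12 cells seeded at 1 × 10⁴ cells/well and grown 1 d, then pretreated 24 h with compound, alone or with ebselen. Medium replaced with fresh medium containing the insult (H2O2 400 µM or 6-OHDA 200 µM), incubated 12 h. Viability by MTT assay, relative to control. Mean ± SD of three independent experiments.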
# PC-12 [23] = experiment: Neuroprotective activity against 6-OHDA-induced toxicity in rat PC12 cells assessed as increase in cell viability at 5 to 10 uM pretreated for 24 hrs followed by 6-OHDA challenge and measured after 12 hrs coincubated with ebselen by MTT assay; format: functional, cell-based; outline: as §4
# PC-12 [24] = experiment: Antioxidant activity against H2O2-induced oxidative stress in rat PC12 cells assessed as decrease in ROS accumulation at 5 uM preincubated for 24 hrs followed by H2O2 challenge and measured after 12 hrs coincubated with ebselen by DCFH-DA dye-based fluorescence analysis; format: functional, cell-based
# Outline: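 PC12 cells pretreated with compound (5 or 10 µM) alone or together with ebselen, then challenged with H2O2. Intracellular ROS detected by DCFH-DA staining, which is deacetylated in cells and oxidised by ROS to fluorescent dichlorofluorescein. Imaged by inverted fluorescence microscopy and quantified on a fluorescence microplate reader.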
# PC-12 [25] = experiment: Cytotoxicity against rat PC12 cells at 20 uM in presence of ebselen after 24 hrs by MTT assay; format: cell-based; details: pc-12, 24 h
# Outline: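 PC12 cells exposed for 24 h to compound at 10 or 20 µM, alone or combined with ebselen. Viability by MTT assay. Mean ± SD of three independent experiments.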
# Histone deacetylase 3, sequence (O15379 whole entry): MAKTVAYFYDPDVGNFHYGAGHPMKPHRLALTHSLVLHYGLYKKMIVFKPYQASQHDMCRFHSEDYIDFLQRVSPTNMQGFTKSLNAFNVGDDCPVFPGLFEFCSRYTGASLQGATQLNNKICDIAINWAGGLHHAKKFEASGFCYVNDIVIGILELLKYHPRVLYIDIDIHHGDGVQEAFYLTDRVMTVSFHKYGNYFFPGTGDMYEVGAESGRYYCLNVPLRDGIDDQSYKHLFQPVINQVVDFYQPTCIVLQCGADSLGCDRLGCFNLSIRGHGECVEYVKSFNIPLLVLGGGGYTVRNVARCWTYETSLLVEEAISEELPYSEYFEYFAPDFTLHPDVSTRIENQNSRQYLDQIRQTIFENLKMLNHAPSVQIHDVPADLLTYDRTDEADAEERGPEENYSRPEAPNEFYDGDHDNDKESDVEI
smiles,measurement,setting,value
O=C(NO)c1ccc(Cn2[se]c3ccc(F)cc3c2=O)cc1,IC50,[1],178 nM
O=C(CCCCn1[se]c2ccccc2c1=O)NO,IC50,[1],356 nM
O=C(CCCCCCn1[se]c2ccccc2c1=O)NO,IC50,[1],19 nM
same,IC50,Histone deacetylase 3,164 nM
same,Activity,[2],41%
same,Activity,[3],41%
same,Activity,[4],25%
O=C(NO)c1ccc(Cn2[se]c3ccccc3c2=O)cc1,IC50,[1],37 nM
same,IC50,Histone deacetylase 3,1300 nM
same,Activity,[2],62%
same,Activity,[3],78%
same,Activity,[4],37%
same,Activity,PC-12 [5],Non-Toxic
same,viability at 5 µM,PC-12 [6],90%
same,Activity,PC-12 [7],Active
same,Activity,PC-12 [8],Active
same,Activity,PC-12 [9],Active
same,Activity,PC-12 [10],Active
same,inhibition,[11],Dose-dependent effect
same,Activity,PC-12 [12],Active
same,Activity,PC-12 [13],Dose-dependent effect
O=C(NO)c1ccc(Cn2[se]c3ccc(C(F)(F)F)cc3c2=O)cc1,IC50,[1],584 nM
O=C(NO)c1cnc(N2CCC(n3[se]c4ccccc4c3=O)CC2)nc1,IC50,[1],968 nM
O=c1c2ccccc2[se]n1-c1ccccc1 [EBSELEN],IC50,[1],11500 nM
same,Activity,[2],51%
same,Activity,[3],71%
same,Activity,[4],29%
same,Activity,PC-12 [5],Non-Toxic
same,Activity,PC-12 [14],Active
same,Activity,PC-12 [7],Active
same,Activity,PC-12 [8],Active
same,Activity,PC-12 [15],90%
same,Activity,PC-12 [9],Active
same,Activity,PC-12 [10],Active
same,Activity,PC-12 [16],Active
same,Activity,PC-12 [17],Active
same,Activity,PC-12 [12],Active
same,Activity,PC-12 [13],Active
same,Activity,PC-12 [18],Non-Toxic
O=C(NO)c1ccc(Cn2[se]c3ccc(O)cc3c2=O)cc1,IC50,[1],188 nM
same,Activity,PC-12 [5],Non-Toxic
same,Activity,PC-12 [14],Active
same,Activity,PC-12 [7],Active
same,Activity,PC-12 [8],Active
same,Activity,[19],Active
same,Activity,[20],Active
same,Activity,[21],Active
CC(c1ccc(C(=O)NO)cc1)n1[se]c2ccccc2c1=O (racemic),IC50,[1],863 nM
O=C(NO)c1cnc(N2CCC(Cn3[se]c4ccccc4c3=O)CC2)nc1,IC50,[1],444 nM
O=C(NO)c1ccc(-n2[se]c3ccccc3c2=O)cc1,IC50,[1],1970 nM
O=C(CCCCCOc1ccc(-n2[se]c3ccccc3c2=O)cc1)NO,IC50,[1],508 nM
O=C(CCCOc1ccc(-n2[se]c3ccccc3c2=O)cc1)NO,IC50,[1],903 nM
O=C(CCCCCn1[se]c2ccccc2c1=O)NO,IC50,[1],181 nM
O=C(CCc1ccc(-n2[se]c3ccccc3c2=O)cc1)NO,IC50,[1],1140 nM
O=C(CCCCCCOc1ccc(-n2[se]c3ccccc3c2=O)cc1)NO,IC50,[1],181 nM
CN1CCc2c(c3ccccc3n2Cc2ccc(C(=O)NO)cc2)C1 [TUBASTATIN A],Activity,PC-12 [22],90%
same,Activity,PC-12 [5],Non-Toxic
same,Activity,PC-12 [14],Active
same,Activity,PC-12 [7],Active
same,Activity,PC-12 [8],Active
same,Activity,PC-12 [9],Active
same,Activity,PC-12 [10],Active
same,Activity,PC-12 [23],Active
same,Activity,PC-12 [12],Active
same,Activity,PC-12 [24],Active
same,Activity,PC-12 [13],Dose-dependent effect
same,Activity,PC-12 [25],Non-Toxic
O=C(/C=C/c1ccc(-n2[se]c3ccccc3c2=O)cc1)NO,IC50,[1],679 nM
